Screening results deposited in PubChem BioAssay by several laboratories.
RORa activator = activators of orphan receptor RORA, primary screen, cell-based, luminescence | 65,000 compounds, 1.5% hits | activation, % at 10 µM | CHO-K1 Gal4-RORA LBD luciferase reporter; percent increase over mock-subtracted basal signal | Nuclear receptor ROR-alpha (Homo sapiens), P35398;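 active means activation above the mean of all tested compounds plus 3 SD, cut at about 49% in these data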;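 further: 0% = DMSO-treated RORA cells and 100% = added signal equal to DMSO minus mock-transfected cells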
Target sequence (P35398 whole entry, looked up, the tested form may be a part): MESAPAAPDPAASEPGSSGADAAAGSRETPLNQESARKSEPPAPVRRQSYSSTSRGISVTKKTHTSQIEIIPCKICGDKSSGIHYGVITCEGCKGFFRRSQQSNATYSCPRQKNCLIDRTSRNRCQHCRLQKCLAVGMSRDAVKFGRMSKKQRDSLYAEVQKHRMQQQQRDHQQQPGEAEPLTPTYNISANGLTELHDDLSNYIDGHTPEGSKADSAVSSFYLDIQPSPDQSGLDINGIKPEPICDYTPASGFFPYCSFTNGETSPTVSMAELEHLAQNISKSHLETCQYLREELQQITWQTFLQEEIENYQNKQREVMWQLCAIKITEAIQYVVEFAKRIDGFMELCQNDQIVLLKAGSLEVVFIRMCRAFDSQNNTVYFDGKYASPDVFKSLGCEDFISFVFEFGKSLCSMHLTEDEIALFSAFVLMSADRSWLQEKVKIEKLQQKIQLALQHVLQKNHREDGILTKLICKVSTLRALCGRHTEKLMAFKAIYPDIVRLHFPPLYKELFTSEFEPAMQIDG
mHtt clearance = clearance of mutant huntingtin inclusions, primary screen, imaging, HeLa Exon1htt(103Q)mCFP, confocal imaging. 47,000 compounds, 0.42% hits. inhibition, % at 1.5 µM. aggregate imaging; zero = plate's median compound well. AID 853, 2007;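 active means inhibition of aggregate fluorescence above about 70%, also judged a hit by eye on the cell image, limit read from the data, passing the limit was not always enough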;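 further: cells exposed to compound for three days before fixation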
M1 ag = M1 muscarinic receptor agonists, primary screen, CHO-M1 cells, Fluo-4 calcium, agonist mode; AID 626, 2007; Muscarinic acetylcholine receptor M1; 64,000 compounds, 3% hits; B-score at 10 µM; Fluo-4 calcium fluorescence; active compounds read high;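 active means fluorescence rise, raw or as B-score row- and column-corrected plate score, outside the 99.7% band of its plate's samples, either direction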
D1 allo mod = D1 CRE-luciferase signal change, two-sided – cell-based, HEK293 D1, dopamine EC30, D1 allosteric modulator project, primary screen. dopamine EC30 potentiation; actives deviate in either direction. B-score at 10 µM. 58,000 compounds, 5.9% hits;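 active means luminescence count or its row- and column-corrected plate score outside the 99.7% band of the plate's sample wells, on either side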
SF-1 act = activators of human SF-1, primary screen, cell-based, CHO-K1, Gal4-SF-1 LBD, luciferase luminescence | 65,000 compounds, 1.9% hits | AID 522, 2006 | Steroidogenic factor 1 (Homo sapiens), Q13285 | activation, % at 10 µM | CHO-K1 Gal4-SF-1 LBD luciferase reporter; % increase over DMSO SF-1-specific signal;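 active means activation above the mean activation of all tested compounds plus 3 SD, cut at about 50% in these data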
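Material: CHO-K1 cells with Gal4–hSF-1 LBD chimera plus Gal4-driven luciferase / Input: 4,000 CHO-K1 cells per well / Incubation: compound exposure 20 h at 37 °C / Signal: luminescence read 15 min after SteadyLite luciferase reagent, after room-temperature equilibration / Read-out: percent activation versus DMSO / Benchmarks: DMSO negative control and −SF1 background wells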
M1 antagonist = antagonists of rat M1 muscarinic receptor; CHO-M1 cells, Fluo-4 calcium, ACh EC80 antagonist mode; active compounds read low; B-score at 10 µM; AID 628, 2007; Muscarinic acetylcholine receptor M1 (Rattus norvegicus), P08482; 64,000 compounds, 3.4% hits;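 active means calcium fluorescence response, raw or row-and-column corrected B-score, differing from the plate sample mean either way at a set confidence level, mostly lower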
Starred values were filed as active, the others as inactive. Shown are actives, neighbours in structure and some others; about 11% of the full set was active somewhere.

CC1=C(C(N)=O)C(c2cccc(O)c2)n2nc(CCCO)nc2N1 (configuration not stated) was read as RORa activator -6, M1 ag 0.55, D1 allo mod -0.15, SF-1 act 5 and M1 antagonist 0.87.
Screening Cc1nc(SCC#N)c2c3c(sc2n1)CCC3 returned RORa activator -14, mHtt clearance -27, M1 ag -0.22, SF-1 act -14 and M1 antagonist 0.26.
CN(C)c1ccnc(NCc2ccccc2)c1C#N was read as RORa activator 12, mHtt clearance -4, M1 ag 0.38, D1 allo mod 1.2, SF-1 act 2 and M1 antagonist -0.048.
CCc1ccc(C(=O)Nc2nnn(CC)n2)cc1 was read as RORa activator 40, mHtt clearance -33, M1 ag -0.038, D1 allo mod -4.5*, SF-1 act 42 and M1 antagonist -0.3.
For CC(C)c1cc(NCCN2CCOCC2)n2c(nc3ccccc32)c1C#N the results were RORa activator -1, M1 ag -0.19, D1 allo mod 0.93, SF-1 act 1 and M1 antagonist 0.72.
CSc1nc(SCC(=O)NCc2ccco2)c2c3c(sc2n1)CN(C)CC3 was read as RORa activator -2, mHtt clearance -18, M1 ag -0.57, D1 allo mod -0.0025, SF-1 act 9 and M1 antagonist -0.72.
O=C(CSc1nnc(-c2ccc(Cl)s2)o1)N1CCCc2ccccc21 was read as RORa activator 1, D1 allo mod -2.7* and SF-1 act -19.
Screening CCOc1ccc(N(CC(=O)Nc2nccs2)S(=O)(=O)c2c(C)noc2C)cc1 returned RORa activator 24, mHtt clearance 30, M1 ag 0.0069, D1 allo mod 0.21, SF-1 act 11 and M1 antagonist 0.18.
For O=C1CCC(=O)N1CN(Cc1ccco1)CN1C(=O)CCC1=O the results were RORa activator -27, mHtt clearance -39, M1 ag -0.14, SF-1 act 1 and M1 antagonist 0.59.
CC(=O)Nc1ccc(-n2c(C)nc(=O)c(-c3ccccc3)c2C)cc1 was read as RORa activator -10, M1 ag 0.26, D1 allo mod -0.9, SF-1 act -18 and M1 antagonist 1.3.
Screening Cc1nn(C(=O)c2ccc3c(c2)OCO3)c(N)c1-c1ccccc1 returned RORa activator 15, M1 ag -1.7, D1 allo mod -5.7*, SF-1 act -22 and M1 antagonist -0.061.
`CN1/C(=C\C(=O)c2ccco2)C(C)(C)c2ccccc21` gave RORa activator -12, M1 ag 0.044, D1 allo mod -0.7, SF-1 act -14 and M1 antagonist 0.054.
For O=C(Nc1nccs1)c1ccc(COc2ccc(F)cc2)o1 the results were RORa activator 8, mHtt clearance -57, M1 ag -0.0085, D1 allo mod -0.0065, SF-1 act 64* and M1 antagonist -1.5.
Screening c1ccc(Nc2nc(-c3cccnc3)cs2)nc1 returned RORa activator 52*, mHtt clearance -11, M1 ag -2.7*, D1 allo mod 0.84, SF-1 act 46 and M1 antagonist 0.66.
Screening CCCCn1c(SCc2nnc(-c3ccccc3)o2)nc2c1c(=O)n(C)c(=O)n2C returned RORa activator -6, M1 ag 3*, D1 allo mod 0.028, SF-1 act -6 and M1 antagonist -0.32.
Screening Brc1cccc(-c2nnc(-c3ccccc3)o2)c1 returned RORa activator 39, M1 ag -0.18, D1 allo mod -1.7, SF-1 act 60* and M1 antagonist 0.0071.
For NC(=O)c1ccsc1NC(=O)c1cccs1 the results were RORa activator 68*, M1 ag 0.0022, D1 allo mod 2.2, SF-1 act 55* and M1 antagonist 0.78.
For CCCCN(C)CCCNC(=O)c1cccc(N2CCCC2=O)c1 the results were RORa activator -1, M1 ag -0.54, D1 allo mod -5.8*, SF-1 act -5 and M1 antagonist -0.98.
Screening CCn1nc(C(=O)OCC(=O)c2c[nH]c3ccccc23)c2ccccc2c1=O returned RORa activator 10, M1 ag 6.1*, D1 allo mod -3.2*, SF-1 act 21 and M1 antagonist -1.3.
